Source: PubChem (Broad Institute)
Rows were chosen to be rich in hits. Some 3.4% of all compounds tested hit in one or more screens of this group.
E-sel inducer: E-selectin induction in HUVECs, primary screen, imaging, HUVEC, immunofluorescence imaging, single point | P16581 | normalized: neutral wells 0, TNF-alpha wells 100 | activation, % at 7.58 µM | actives 0.37% (n = 260,000);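 active means mean E-selectin-positive cell signal at least 10% of the positive control, reached in at least 60% of replicates, without over 20% cell loss; inconclusive means no rule given, readout overlaps actives, possibly toxicity-flagged; inactive means the rest, including those meeting only one limit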
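System: HUVEC, human umbilical vein endothelial cells; quantity: 3,000 cells/well; buffer or medium: EGM-2 medium, gelatin-coated wells; dosing: single-point compound dose; detection: immunofluorescence imaging; evaluation: % PE-positive cells; benchmarks: TNF-alpha, DMSO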
MLL AF4-AF9 inh: inhibitors of AF4 peptide binding to AF9, primary screen, biochemical, AlphaScreen, biotin-AF4 peptide, FLAG-AF9, single point; Protein AF-9 (Homo sapiens), P42568; actives 0.47% (n = 350,000); inhibition, % at 10 µM;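 active means every replicate reaching a set inhibition limit, whatever the replicate mean, cut at about 25% in these data; inconclusive means mean inhibition reaches that limit but some replicates miss it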
S100A4 inh HTS: inhibitors of S100A4-myosin IIA peptide binding, primary screen, biochemical, fluorescence polarization, TAMRA-MyoIIA peptide; Protein S100-A4 (Homo sapiens), P26447; inhibition, % at 10.7 µM; actives 0.14% (n = 360,000); AID 652163, 2013;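 active means mean inhibition of at least 70% across replicates, with every replicate also reaching that level; inconclusive means mean inhibition reaches 70% but some replicates fall short; inactive means mean inhibition below 70%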
Target sequence (P26447 whole entry, looked up): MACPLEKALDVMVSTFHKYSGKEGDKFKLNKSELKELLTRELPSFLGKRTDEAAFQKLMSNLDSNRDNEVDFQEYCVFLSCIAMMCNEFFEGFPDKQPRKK
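Assay system: human S100A4 monomer with TAMRA-labelled myosin IIA peptide / Buffer or medium: Calcium-containing HEPES buffer, pH 7.2 / Reagent: TAMRA-labelled myosin IIA heavy-chain peptide probe, 5 nM / Compound: one dose per compound / Timing: polarization read 5 min after assay mix addition, stable 5–60 min / Benchmarks: neutral control DMSO, positive control TFP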
SIRT5 inh: SIRT5 desuccinylase inhibitors, primary screen, biochemical, fluorescence imaging, single point, set 5. NAD-dependent protein deacylase sirtuin-5, mitochondrial (Homo sapiens), Q9NXA8. Purified SirT5, succinyl-peptide AMC, trypsin-coupled fluorescence. inhibition, % at 15 µM. actives 1.1% (n = 330,000); in the data active means inhibition above about 15%; inconclusive means no clear call, values can overlap the other calls
Target sequence (Q9NXA8 whole entry, looked up): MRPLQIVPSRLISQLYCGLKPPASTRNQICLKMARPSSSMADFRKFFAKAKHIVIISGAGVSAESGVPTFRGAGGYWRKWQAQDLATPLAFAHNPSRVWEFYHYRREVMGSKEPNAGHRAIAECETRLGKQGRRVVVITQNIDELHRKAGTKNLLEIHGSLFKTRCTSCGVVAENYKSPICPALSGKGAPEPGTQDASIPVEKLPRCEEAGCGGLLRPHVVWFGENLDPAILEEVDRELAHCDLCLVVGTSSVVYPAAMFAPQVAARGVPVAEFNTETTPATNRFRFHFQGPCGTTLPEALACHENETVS
rRNA inh HTS: reduced GFP signal of wild-type E. coli, primary screen, bacterial rRNA inhibitor project, GFP/RFP fluorescence, OD600, single point; E. coli WT GFP vs humanized-ribosome RFP mutants, 24 h; hits give low values; DMSO median 0, no signal -100; GFP signal change (wild-type ribosome), % (concentration not given with the values); actives 1.6% (n = 350,000);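 active means significant combined selectivity score with lowered wild-type GFP, culture density cut under 30%, mutant RFP and density less affected; inactive means any of these conditions unmet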
ERAP1 HTS inh: human ERAP1 aminopeptidase inhibitors, primary screen, biochemical, single point, plate reader; Endoplasmic reticulum aminopeptidase 1 (Homo sapiens), Q9NZ08; recombinant ERAP1, Leu-AMC fluorescence, 60 min; inhibition, % at 10.7 µM; actives 0.15% (n = 340,000);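 active means mean replicate inhibition of at least 30%, or all replicates individually reaching that 30% level; inactive means mean below 30% and not every replicate reaching it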
AID977621: growth inhibition of wild-type GFP E. coli, dose response, H69 mutant RFP, cherry-pick; 1,900 tested, under 10 active; shares compounds with rRNA inh HTS; E. coli wild-type GFP strain growth, fluorescence, 24 h; AID 977621, 2014; activity change, negative = inhibition at 50 µM;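 active means Wild-type ribosome reporter drop at least double the humanized mutant ribosome reporter drop, growth loss under a set limit; inconclusive means no clear call, values can overlap the other calls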;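 further: wild-type GFP and H69 mutant RFP strains grown together 50/50 in each well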
AID977628: E. coli growth inhibition, wild-type GFP versus h24 humanized RFP strain, dose response, h24 mutant RFP vs wild-type GFP, cherry-pick; shares compounds with rRNA inh HTS; E. coli WT GFP strain growth, fluorescence, 24 h; activity change, negative = inhibition at 50 µM; 1,900 tested, under 10 active;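 active means compound lowering the normal-ribosome reporter at least twice as much as the humanized-ribosome reporter, growth loss under a set limit; inconclusive means no clear call, values can overlap the other calls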;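 further: wild-type GFP and h24 humanized RFP strains co-cultured 1 to 1 per well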
A number is an active result; . = inactive; ? = inconclusive; / = no result shown.

SMILES	E-sel inducer	MLL AF4-AF9 inh	S100A4 inh HTS	SIRT5 inh	rRNA inh HTS	ERAP1 HTS inh	AID977621	AID977628
C[C@@H]1CN([C@H](C)CO)C(=O)c2cc(NC(=O)Cc3ccccc3)ccc2O[C@H]1CN(C)CC1CC1	.	.	.	.	.	.	/	/
CC(=O)Nc1ccc2c(c1)C(=O)N(C)[C@@H]1CC[C@@H](CC(=O)NCC3CC3)O[C@H]1CO2	.	.	.	.	.	.	/	/
CC(=O)N(c1ccccc1C)C1CCCC1	/	.	.	.	.	.	/	/
O=C(O)CCN(Cc1ccccc1)S(=O)(=O)c1ccc(Cl)cc1F	.	.	.	.	-20	.	.	?
CCOC(=O)c1cnc2ccc(OCC)cc2c1NCCCN1CCOCC1	/	.	.	27	-22	.	.	?
COc1ccc(C#Cc2ccc([C@@H]3[C@H](CO)N4CCCCN(C(=O)Nc5cccc(F)c5)C[C@@H]34)cc2)cc1	.	.	.	.	-49.0	.	/	?
COc1cccc(C(=O)c2c[nH]c(C(=O)NCc3cccnc3)c2)c1	.	.	.	/	-29.3	.	/	.
O=C(c1c[nH]c(C(=O)C(Cl)(Cl)Cl)c1)c1ccc(F)cc1F	/	.	.	.	.	.	/	/
Cc1ccc2c(cnn2C(=O)CCCC(=O)NCc2ccc(Cl)cc2)c1	.	.	.	.	.	.	/	/
CC(=O)Oc1ccc(N(C(C)=O)S(=O)(=O)c2ccc(Cl)cc2)c2ccccc12	/	.	.	.	-22.9	.	.	?
COc1ccc(CCN(Cc2nc3ccccc3c(=O)[nH]2)C(=O)C2CC2)cc1	/	.	.	.	.	.	/	/
COc1ccc2cc(CO)c3cc(OC)c(OC)cc3c2c1	/	.	.	/	-28	.	.	/
Cc1cccc(OCc2nnc(SCC(=O)Nc3ncc(C)s3)o2)c1	.	.	.	/	-34	.	/	.
COc1ccc(C#Cc2ccc([C@H]3[C@@H](CO)N4CCCCN(C(=O)Nc5cccc(F)c5)C[C@H]34)cc2)cc1	.	/	/	/	-48.2	/	.	.
CCC(=O)N/N=C/c1ccc(-c2ccc([N+](=O)[O-])cc2)o1	/	.	.	.	.	.	/	/
C[C@@H]1CN([C@H](C)CO)C(=O)c2cc(NC(=O)Cn3cnnn3)ccc2O[C@@H]1CN(C)C(=O)Nc1ccc(F)cc1	.	.	.	.	.	.	/	/
Cc1noc(C)c1S(=O)(=O)N(C)C[C@@H]1Oc2ccc(NS(=O)(=O)c3ccc(F)cc3)cc2C(=O)N([C@H](C)CO)C[C@@H]1C	.	/	/	/	.	/	/	/
COCCn1c(SCc2nc3ccccc3s2)nc2ccccc21	/	.	.	.	-19	.	.	/
COc1cccc(S(=O)(=O)N2CCCCN3[C@H](C2)[C@@H](c2ccc(C#CC(C)C)cc2)[C@@H]3CO)c1	.	.	.	.	.	.	.	.
C[C@H](CO)N1C[C@H](C)[C@@H](CN(C)C(=O)Nc2ccccc2)Oc2ccc(NC(=O)Nc3ccc(F)cc3)cc2C1=O	.	.	.	.	.	.	/	/
Cc1ccc(CC2C(=O)N(c3cc(Cl)ccn3)C(=O)C2C)cc1 (centres undefined)	/	.	.	.	-20.4	.	.	?
Cn1cnc([N+](=O)[O-])c1Oc1ccccc1	.	.	.	.	-37	.	.	.
COc1cccc(NC2=Nc3cccc4cccc2c34)c1	.	?	.	.	-34	.	.	/
